The source of these data is ChEMBL document CHEMBL1806433, “Cytotoxicity of aporphines in human colon cancer cell lines HCT-116 and Caco-2: an SAR study” (Bioorg Med Chem Lett, 2011).

Experiment [1] concerns HCT-116. The experiment in a line: Cytotoxicity against human HCT116 cells after 72 hrs by MTS assay. The format is functional, cell-based. Particulars: HCT-116, 72 h. An outline of the steps: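 HCT-116 kept in McCoy's 5a with 10% FBS, 1% nonessential amino acids, 2% HEPES and 1% antibiotic at 37 °C, 5% CO2. Seeded at 5000-3,000 cells/well 24 or 48 h before treatment. Serial dilutions in DMSO (<0.5% in medium) applied for 72 h. MTS/phenazine methosulfate added for 3 h, OD490 read versus 0.5% DMSO controls. IC50 given as mean ± S.D. of three experiments.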
On the technique in general: Tetrazolium dyes change colour on reduction, which living cells bring about.

Experiment [2] can be described thus: Cytotoxicity against human CCD-18Co cells after 72 hrs by MTS assay. It is filed as cell-based. An outline of the steps:
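72 h exposure to serially diluted samples in DMSO (<0.5% in medium), with 0.5% DMSO controls in parallel. MTS reagent with phenazine methosulfate then added for 3 h at 37 °C. Absorbance at 490 nm gives cell number relative to controls. IC50 is the concentration giving 50% growth inhibition, reported as mean ± S.D. of three separate experiments.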

Experiment [3] has as its system Caco-2. Description: Cytotoxicity against human Caco2 cells after 72 hrs by MTS assay. It is filed as functional, cell-based. As to conditions: Caco-2, 72 h. An outline of the steps: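 Caco-2 grown in EMEM with 10% FBS, 1% nonessential amino acids, 1% L-glutamine and 1% antibiotic at 37 °C, 5% CO2. Cells plated at 5000-3,000/well 24 or 48 h before dosing. Serially diluted samples in DMSO (<0.5% in medium) for 72 h. Then MTS plus phenazine methosulfate for 3 h at 37 °C, OD490 read against 0.5% DMSO controls. IC50 reported as mean ± S.D. of three experiments.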

Experiment [4] deals with Caco-2. Description: Ratio of etoposide IC50 to compound IC50 for human Caco2 cells. The format is functional.
The test system of experiment [5] is HCT-116. The experiment in a line: Ratio of etoposide IC50 to compound IC50 for human HCT116 cells. The format is functional.

As a reminder, the IC50 is the concentration that inhibits the measured activity by half. Lower therefore signals higher potency. Turning to `CCOC(=O)N1CCc2cc(OC)c(OC)c3c2[C@@H]1Cc1cc2c(cc1-3)OCO2`, the IC50 is 81.4 µM in the experiment with HCT-116 [1], 112 µM in experiment [2] and 83.2 µM with Caco-2 [3].

Consider `COc1cc([C@@H]2c3cc4c(cc3[C@@H](O[C@@H]3O[C@@H]5CO[C@@H](C)O[C@H]5[C@H](O)[C@H]3O)[C@H]3COC(=O)[C@H]23)OCO4)cc(OC)c1O` [ETOPOSIDE], for which the IC50 came to 25.5 µM in the experiment on HCT-116 [1], 44.4 µM in experiment [2] and 18.6 µM with Caco-2 [3].

Regarding `CCOC(=O)N1CCc2cc(OC)c(OCC)c3c2[C@@H]1Cc1cc2c(cc1-3)OCO2`, the concentration for half-maximal inhibition (IC50) in the experiment on HCT-116 [1] is 73.3 µM; in experiment [2], 134 µM; in the experiment on Caco-2 [3], 73.5 µM.

As for `COc1cc2c3c(c1OC)-c1cc4c(cc1C[C@@H]3N(S(C)(=O)=O)CC2)OCO4`, the 50% inhibitory concentration (IC50) with HCT-116 [1] and with Caco-2 [3] was 196 µM each time.

On to `CCCCCOc1c(OC)cc2c3c1-c1cc4c(cc1C[C@@H]3N(C)CC2)OCO4`, for which the IC50 in the experiment with HCT-116 [1] is 46.3 µM; in experiment [2] it was 73.4 µM; with Caco-2 [3], 35.3 µM.

Consider `COc1c(Br)c2c3c(c1OC)-c1cc4c(cc1C[C@@H]3N(C)CC2)OCO4`, for which the half-maximal inhibitory concentration (IC50) was 100 µM in the experiment with HCT-116 [1], 181 µM in experiment [2] and 101 µM in the experiment on Caco-2 [3].

With `CCOC(=O)N1CCc2cc(OC)c(OCc3ccccc3)c3c2[C@@H]1Cc1cc2c(cc1-3)OCO2`, the IC50 with HCT-116 [1] came out at 93.3 µM; in experiment [2] it was 110 µM; in the experiment with Caco-2 [3], 99.8 µM.

As to `CCC(CC)COc1c(OC)cc2c3c1-c1cc4c(cc1C[C@@H]3N(C)CC2)OCO4`, the IC50 with HCT-116 [1] was 26.6 µM; in experiment [2] it was 50.7 µM; in the experiment with Caco-2 [3] it was 22.8 µM.

As for `COc1cc2c(cc1OC)[C@H](Cc1ccc3c(c1)OCO3)N(C)CC2`, the concentration for half-maximal inhibition (IC50) with HCT-116 [1] and in the experiment with Caco-2 [3] was 191 µM in each case.

`CCOC(=O)N1CCc2cc(OC)c(O)c3c2[C@@H]1Cc1cc2c(cc1-3)OCO2`: the 50% inhibitory concentration (IC50) in the experiment with HCT-116 [1] was 72.7 µM; in experiment [2], 128 µM; with Caco-2 [3] it was 71.7 µM.

`COc1cc2c3c(c1O)-c1cc4c(cc1C[C@@H]3N(C)CC2)OCO4` [DOMESTICINE]: the “Ratio IC50” value is on record as 4 in the experiment on Caco-2 [4] and 3 in the experiment on HCT-116 [5]. In addition, the IC50 was 73.3 µM in the experiment on HCT-116 [1], 134 µM in experiment [2] and 73.5 µM in the experiment with Caco-2 [3].

Regarding `COc1cc2c3c(c1OC(=O)c1ccccc1)-c1cc4c(cc1C[C@@H]3N(C)CC2)OCO4`, the values for the half-inhibitory concentration (IC50) (in the experiment on HCT-116 [1]; in experiment [2]; in the experiment on Caco-2 [3]) were 25.2 µM, 45.1 µM and 25.9 µM, respectively.

For the molecule `COc1cc2c3c(c1OC)-c1cc4c(cc1C[C@@H]3N(C(C)=O)CC2)OCO4`, the 50% inhibitory concentration (IC50) in the experiment with HCT-116 [1] was determined as 186 µM; in experiment [2], 188 µM; in the experiment on Caco-2 [3] it was 160 µM.

Regarding `COc1cc2c(c(-c3ccc4c(c3)OCO4)c1OC)[C@H](C)N(C)CC2`, the half-maximal inhibitory concentration (IC50) amounted to 195 µM in the experiment on HCT-116 [1] and 190 µM in the experiment with Caco-2 [3].

Consider `COc1cc2c3c(c1OC)-c1cc4c(cc1CC3N(C)CC2)OCO4` (centres undefined) [NANTENINE], for which the IC50 with HCT-116 [1] turned out to be 38.3 µM; in experiment [2] it was 56.5 µM; with Caco-2 [3], 36.2 µM.
